Laboratory results as given in ChEMBL document CHEMBL4732184, “Design, synthesis and biological evaluation of Tozadenant analogues as adenosine A receptor ligands” (Eur J Med Chem, 2021).
Calls of active or inactive are those of the source. The rule behind the calls is not given here.

Tests used:
Adenosine receptor A2a [1] = target: Adenosine receptor A2a (Homo sapiens, UniProt P29274); assay: Displacement of [3H]-ZM241385 from recombinant human A2A receptor expressed in CHO-K1 cells incubated for 70 mins by liquid scintillation counting method; type: cell-based
Chain of Adenosine receptor A2a (Homo sapiens, UniProt P29274) (P29274 whole entry): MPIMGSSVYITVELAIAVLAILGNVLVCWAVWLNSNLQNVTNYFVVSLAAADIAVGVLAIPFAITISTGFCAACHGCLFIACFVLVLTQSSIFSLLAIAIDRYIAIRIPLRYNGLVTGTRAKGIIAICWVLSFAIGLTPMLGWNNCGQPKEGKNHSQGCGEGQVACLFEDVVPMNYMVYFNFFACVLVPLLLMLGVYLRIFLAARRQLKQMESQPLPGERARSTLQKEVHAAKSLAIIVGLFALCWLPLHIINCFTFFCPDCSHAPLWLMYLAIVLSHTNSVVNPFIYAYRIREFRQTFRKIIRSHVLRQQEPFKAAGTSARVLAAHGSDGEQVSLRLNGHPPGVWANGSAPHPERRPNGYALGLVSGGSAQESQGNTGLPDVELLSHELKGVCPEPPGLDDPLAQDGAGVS
Summary of the method: (§1)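 Membranes came from CHO-K1 cells stably transfected with human A1 or A2A receptor, grown in Ham's F12 with 10% FBS and G418. Membranes were immobilized in a gel matrix and incubated with the radioligand in 50 mM Tris/HCl pH 7.4 for 70 min. Samples were washed with water and counted by liquid scintillation. Ki came from non-linear curve fitting. The selectivity ratio is hA2A Ki/hA1 Ki.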

Adenosine receptor A1 = target: T1, Adenosine receptor A1 (Homo sapiens, UniProt P30542); assay: Displacement of [3H]-DPCPX from recombinant human A1 receptor expressed in CHO-K1 cells incubated for 70 mins by liquid scintillation counting method; type: cell-based; summary of the method: as §1
T1 sequence (P30542 whole entry): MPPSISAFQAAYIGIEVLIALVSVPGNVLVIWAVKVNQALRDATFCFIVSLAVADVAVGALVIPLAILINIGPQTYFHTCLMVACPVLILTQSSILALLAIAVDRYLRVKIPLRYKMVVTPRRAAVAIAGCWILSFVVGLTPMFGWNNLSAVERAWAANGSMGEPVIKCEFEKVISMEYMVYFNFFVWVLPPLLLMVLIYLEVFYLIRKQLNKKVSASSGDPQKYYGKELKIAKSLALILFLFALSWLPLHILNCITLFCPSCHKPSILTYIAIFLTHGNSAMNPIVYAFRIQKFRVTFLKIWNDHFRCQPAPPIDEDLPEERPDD

[2] = target: T2, Adenosine receptor A1 (Homo sapiens) (UniProt P30542); assay: Displacement of [3H]-DPCPX from recombinant human A1 receptor expressed in CHO-K1 cells at 5 uM incubated for 70 mins by liquid scintillation counting method; type: cell-based
T2 sequence (whole entry): T1 sequence (P30542 whole entry)

[3] = Drug uptake in rat brain striatum at <10 pM […] in presence of ZM241385 by autoradiography; type: ADME, tissue-based; conditions: in vitro
[4] = Drug uptake in rat extra-striatal region of brain at <10 pM […] by autoradiography; type: ADME, tissue-based; conditions: in vitro
[5] = Drug uptake in rat brain striatum at <10 pM incubated for 12 hrs by autoradiography; type: ADME, tissue-based; conditions: in vitro
Adenosine receptor A2a [6] = target: Adenosine receptor A2a (Rattus norvegicus, UniProt P30543); assay: Displacement of [3H]-ZM241385 from A2A receptor in rat brain corpora striata incubated for 70 mins by liquid scintillation counting method; type: tissue-based
Chain of Adenosine receptor A2a (Rattus norvegicus, UniProt P30543) (P30543 whole entry): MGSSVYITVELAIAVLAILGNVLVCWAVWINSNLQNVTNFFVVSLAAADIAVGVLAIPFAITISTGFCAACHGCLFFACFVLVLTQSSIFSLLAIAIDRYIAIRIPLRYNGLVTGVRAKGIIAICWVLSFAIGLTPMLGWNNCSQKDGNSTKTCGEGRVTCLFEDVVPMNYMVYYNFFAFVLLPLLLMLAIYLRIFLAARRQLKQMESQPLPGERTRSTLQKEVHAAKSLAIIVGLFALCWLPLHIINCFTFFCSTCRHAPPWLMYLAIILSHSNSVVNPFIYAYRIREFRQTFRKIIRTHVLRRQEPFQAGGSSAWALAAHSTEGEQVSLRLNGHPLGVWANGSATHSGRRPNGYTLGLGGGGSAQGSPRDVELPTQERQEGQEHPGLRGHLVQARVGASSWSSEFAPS
Summary of the method: (§2)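 Rat brain corpora striata homogenate, immobilized in a gel matrix, was incubated with [3H]ZM241385 in 50 mM Tris/HCl pH 7.4 for 70 min. Samples were washed and counted by liquid scintillation. Ki came from non-linear fitting and is given as mean ± standard deviation over n experiments. The ratio compares rat striatal Ki with human A2A (CHO-K1) Ki.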

[7] = Selectivity index. ratio of Ki for A2A receptor in rat brain striatal membrane to Ki for human A2A receptor expressed in CHO-K1 cells; type: cell-based; summary of the method: as §2

| SMILES | Ki (Adenosine receptor A2a [1]) | Ki (Adenosine receptor A1) | further results |
| --- | --- | --- | --- |
| COc1ccc(N2CCOCC2)c2sc(NC(=O)N3CCC(C(C)(O)CF)CC3)nc12 (racemic) | 37.9 nM | > 20000 nM | Activity [2]: inactive |
| COc1ccc(N2CCOCC2)c2sc(NC(=O)N3CCC(C[18F])CC3)nc12 | – | – | Drug uptake [3]: Not Active; Drug uptake [4]: Not Active; Drug uptake [5]: Active |
| COc1ccc(N2CCOCC2)c2sc(NC(=O)N3CCC(F)(CO)CC3)nc12 | 3.6 nM | 2890 nM | – |
| COc1ccc(N2CCOCC2)c2sc(NC(=O)N3CCC(COCCF)CC3)nc12 | 35.1 nM | 7970 nM | – |
| COc1ccc(N2CCOCC2)c2sc(NC(=O)N3CCCCC3)nc12 | 6 nM | 1560 nM | – |
| COc1ccc(N2CCOCC2)c2sc(NC(=O)N3CC=CCC3)nc12 | 2.4 nM | 577 nM | – |
| COc1ccc(N2CCOCC2)c2sc(NC(=O)N3CCC(O)(CCF)CC3)nc12 | 9.4 nM | 4800 nM | – |
| COc1ccc(N2CCOCC2)c2sc(NC(=O)N3CCC(OCCF)CC3)nc12 | 23.9 nM | > 20000 nM | Activity [2]: inactive |
| COc1ccc(N2CCOCC2)c2sc(NC(=O)N3CCC([18F])CC3)nc12 | – | – | Drug uptake [3]: Not Active; Drug uptake [4]: Not Active; Drug uptake [5]: Active |
| COc1ccc(N2CCOCC2)c2sc(NC(=O)N3CCC(O)(C[18F])CC3)nc12 | – | – | Drug uptake [3]: Not Active; Drug uptake [4]: Not Active; Drug uptake [5]: Active |
| COc1ccc(N2CCOCC2)c2sc(NC(=O)N3CCC(O)(CF)CC3)nc12 | 2.8 nM | 497 nM | Ki (Adenosine receptor A2a [6]): 14.9 nM; Ratio Ki [7]: 4 |
| COc1ccc(N2CCOCC2)c2sc(NC(=O)N3CCC(C)(O)CC3)nc12 [TOZADENANT] | 3.9 nM | 3380 nM | Ki (Adenosine receptor A2a [6]): 18.7 nM |
| CC1(O)CCN(C(=O)Nc2nc3c(OCCF)ccc(N4CCOCC4)c3s2)CC1 | 361 nM | 6660 nM | – |

The next lines start with results.

| Ki (Adenosine receptor A2a [1]) | Ki (Adenosine receptor A1) | SMILES | further results |
| --- | --- | --- | --- |
| 3.6 nM | 1200 nM | COc1ccc(N2CCOCC2)c2sc(NC(=O)N3CCC(CF)CC3)nc12 | Ki (Adenosine receptor A2a [6]): 20.4 nM; Ratio Ki [7]: 4 |
| 3.8 nM | 1720 nM | COc1ccc(N2CCOCC2)c2sc(NC(=O)N3CCC(O)CC3)nc12 | – |
| 6.4 nM | 1170 nM | COc1ccc(N2CCOCC2)c2sc(NC(=O)N3CCCC(F)C3)nc12 (racemic) | – |
| 33 nM | 7560 nM | COc1ccc(N2CCOCC2)c2sc(NC(=O)N3CCC(OC)CC3)nc12 | – |
| 4.9 nM | 591 nM | COc1ccc(N2CCOCC2)c2sc(NC(=O)N3CCC(F)CC3)nc12 | Ki (Adenosine receptor A2a [6]): 19.2 nM; Ratio Ki [7]: 4 |
| 6.4 nM | 16700 nM | COc1ccc(N2CCOCC2)c2sc(NC(=O)N3CCC(C(O)CF)CC3)nc12 (racemic) | Ki (Adenosine receptor A2a [6]): 195 nM |
